# Data from ChEMBL document CHEMBL1914394, “Synthesis and spectroscopic characterization of 4-butoxyethoxy-N-octadecyl-1,8-naphthalimide as a new fluorescent probe for the determination of proteins” (Bioorg Med Chem Lett, 2011).
# Key:
# Albumin [1] = target: T1, Albumin (Bos taurus, UniProt P02769); assay: Binding affinity to bovine serum albumin assessed as decrease in fluorescence intensity at 1.5 x 10^-5 mol/L at pH 7.4 by fluorescence spectroscopy in presence of Na+ cations; format: ADME; settings: cattle, isolated protein, pH 7.4, 15 µM
# T1 sequence (P02769 whole entry): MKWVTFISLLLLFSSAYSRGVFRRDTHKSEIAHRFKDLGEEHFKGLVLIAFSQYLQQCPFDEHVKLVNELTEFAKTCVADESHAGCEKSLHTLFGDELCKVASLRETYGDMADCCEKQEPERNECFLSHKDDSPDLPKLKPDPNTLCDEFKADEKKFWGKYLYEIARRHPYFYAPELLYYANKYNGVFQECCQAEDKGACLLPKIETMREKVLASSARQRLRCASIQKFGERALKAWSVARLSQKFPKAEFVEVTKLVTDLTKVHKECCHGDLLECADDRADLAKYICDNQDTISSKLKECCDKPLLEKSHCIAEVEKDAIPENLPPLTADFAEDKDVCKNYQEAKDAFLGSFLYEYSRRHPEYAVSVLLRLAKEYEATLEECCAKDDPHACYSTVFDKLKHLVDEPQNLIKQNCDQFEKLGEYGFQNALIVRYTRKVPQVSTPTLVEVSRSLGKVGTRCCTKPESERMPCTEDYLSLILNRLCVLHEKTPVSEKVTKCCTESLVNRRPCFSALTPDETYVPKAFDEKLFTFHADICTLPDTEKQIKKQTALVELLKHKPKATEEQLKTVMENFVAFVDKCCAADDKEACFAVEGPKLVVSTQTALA
# Outline: (§1)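 Fluorescence of the BON–BSA system in HCl–Tris pH 7.4 recorded with each interfering ion or amino acid added at different concentrations. Excitation 373 nm; emission scanned 390–550 nm; intensity change noted.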
# Albumin [2] = target: T1, Albumin; assay: Binding affinity to bovine serum albumin assessed as quenching constant at pH 7.4 at 293K by fluorescence spectroscopic analysis; format: ADME; settings: cattle, isolated protein
# Outline: (§2)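 Quenching series of BSA with rising BON levels in HCl–Tris pH 7.4, run at four temperatures. KSV comes from the F0/F versus [BON] Stern–Volmer plot. The bimolecular quenching rate constant is calculated as Kq = KSV/τ0, with a biopolymer fluorescence lifetime τ0 of 10^-8 s.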
# Albumin [3] = target: T1, Albumin; assay: Binding affinity to bovine serum albumin assessed as stem-volmer quenching constant at pH 7.4 at 298K by fluorescence spectroscopic analysis; format: ADME; settings: cattle, isolated protein
# Outline: (§3)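 BSA intrinsic fluorescence titrated with increasing BON in HCl–Tris buffer, pH 7.4, at each of four temperatures. F0/F (without/with BON) plotted against BON concentration; the Stern–Volmer quenching constant KSV is taken from the linear fit.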
# Albumin [4] = target: T1, Albumin; assay: Binding affinity to bovine serum albumin assessed as stem-volmer quenching constant at pH 7.4 at 293K by fluorescence spectroscopic analysis; format: ADME; settings: cattle, isolated protein; outline: as §3
# Albumin [5] = target: T1, Albumin; assay: Binding affinity to bovine serum albumin assessed as quenching constant at pH 7.4 at 298K by fluorescence spectroscopic analysis; format: ADME; settings: cattle, isolated protein; outline: as §2
# Albumin [6] = target: T1, Albumin; assay: Binding affinity to bovine serum albumin assessed as stem-volmer quenching constant at pH 7.4 at 303K by fluorescence spectroscopic analysis; format: ADME; settings: cattle, isolated protein; outline: as §3
# Albumin [7] = target: T1, Albumin; assay: Binding affinity to bovine serum albumin assessed as quenching constant at pH 7.4 at 303K by fluorescence spectroscopic analysis; format: ADME; settings: cattle, isolated protein; outline: as §2
# Albumin [8] = target: T1, Albumin; assay: Binding affinity to bovine serum albumin assessed as stem-volmer quenching constant at pH 7.4 at 308K by fluorescence spectroscopic analysis; format: ADME; settings: cattle, isolated protein; outline: as §3
# Albumin [9] = target: T1, Albumin; assay: Binding affinity to bovine serum albumin assessed as quenching constant at pH 7.4 at 308K by fluorescence spectroscopic analysis; format: ADME; settings: cattle, isolated protein; outline: as §2
# Albumin [10] = target: T1, Albumin; assay: Binding affinity to bovine serum albumin assessed as binding constant at pH 7.4 at 293K by fluorescence spectroscopic analysis; format: ADME; settings: cattle, isolated protein
# Outline: (§4)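 BSA fluorescence quenched by BON in HCl–Tris, pH 7.4, at four temperatures. Binding constants come from fitting the quenching data to the modified Stern–Volmer equation.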
# Albumin [11] = target: T1, Albumin; assay: Binding affinity to bovine serum albumin assessed as binding constant at pH 7.4 at 298K by fluorescence spectroscopic analysis; format: ADME; settings: cattle, isolated protein; outline: as §4
# Albumin [12] = target: T1, Albumin; assay: Binding affinity to bovine serum albumin assessed as binding constant at pH 7.4 at 303K by fluorescence spectroscopic analysis; format: ADME; settings: cattle, isolated protein; outline: as §4
# Albumin [13] = target: T1, Albumin; assay: Binding affinity to bovine serum albumin assessed as binding constant at pH 7.4 at 308K by fluorescence spectroscopic analysis; format: ADME; settings: cattle, isolated protein; outline: as §4
# Albumin [14] = target: T1, Albumin; assay: Binding affinity to bovine serum albumin assessed as decrease in fluorescence intensity at 10^-5 mol/L at pH 7.4 at 298K by fluorescence spectroscopy in presence of warfarin; format: ADME; parameters: scale not given: the % may be the effect or the level left; settings: cattle, isolated protein, pH 7.4, 10 µM
# Outline: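 Site-marker displacement by fluorescence titration: BON and BSA held at a 10:1 molar ratio, then warfarin added stepwise to the mixture. Excitation 280 nm; emission recorded 290–400 nm.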
# Albumin [15] = target: T1, Albumin; assay: Binding affinity to bovine serum albumin assessed as decrease in fluorescence intensity peak1 at 1.71 x 10^-5 mol/L at pH 7.4 at 293K by three-dimensional fluorescence spectroscopy analysis; format: ADME; parameters: scale not given: the % may be the effect or the level left; settings: cattle, isolated protein, pH 7.4, 17.1 µM
# Albumin [16] = target: T1, Albumin; assay: Binding affinity to bovine serum albumin assessed as decrease in fluorescence intensity peak2 at 1.71 x 10^-5 mol/L at pH 7.4 at 293K by three-dimensional fluorescence spectroscopy analysis; format: ADME; parameters: scale not given: the % may be the effect or the level left; settings: cattle, isolated protein, pH 7.4, 17.1 µM
# Albumin [17] = target: T1, Albumin; assay: Binding affinity to bovine serum albumin assessed as decrease in fluorescence intensity at 1.5 x 10^-5 mol/L at pH 7.4 by fluorescence spectroscopy in presence of Zn2+ cations; format: ADME; settings: cattle, isolated protein, pH 7.4, 15 µM; outline: as §1
# Albumin [18] = target: T1, Albumin; assay: Binding affinity to bovine serum albumin assessed as decrease in fluorescence intensity at 1.5 x 10^-5 mol/L at pH 7.4 by fluorescence spectroscopy in presence of Pb2+ cations; format: ADME; settings: cattle, isolated protein, pH 7.4, 15 µM; outline: as §1
# Albumin [19] = target: T1, Albumin; assay: Binding affinity to bovine serum albumin assessed as decrease in fluorescence intensity at 1.5 x 10^-5 mol/L at pH 7.4 by fluorescence spectroscopy in presence of Ni2+ cations; format: ADME; settings: cattle, isolated protein, pH 7.4, 15 µM; outline: as §1
# Albumin [20] = target: T1, Albumin; assay: Binding affinity to bovine serum albumin assessed as decrease in fluorescence intensity at 1.5 x 10^-5 mol/L at pH 7.4 by fluorescence spectroscopy in presence of Mo6+ cations; format: ADME; settings: cattle, isolated protein, pH 7.4, 15 µM; outline: as §1
# Albumin [21] = target: T1, Albumin; assay: Binding affinity to bovine serum albumin assessed as decrease in fluorescence intensity at 1.5 x 10^-5 mol/L at pH 7.4 by fluorescence spectroscopy in presence of Mg2+ cations; format: ADME; settings: cattle, isolated protein, pH 7.4, 15 µM; outline: as §1
# Albumin [22] = target: T1, Albumin; assay: Binding affinity to bovine serum albumin assessed as decrease in fluorescence intensity at 1.5 x 10^-5 mol/L at pH 7.4 by fluorescence spectroscopy in presence of Fe3+ cations; format: ADME; settings: cattle, isolated protein, pH 7.4, 15 µM; outline: as §1
# Albumin [23] = target: T1, Albumin; assay: Binding affinity to bovine serum albumin assessed as decrease in fluorescence intensity at 1.5 x 10^-5 mol/L at pH 7.4 by fluorescence spectroscopy in presence of Cu2+ cations; format: ADME; settings: cattle, isolated protein, pH 7.4, 15 µM; outline: as §1
# Albumin [24] = target: T1, Albumin; assay: Binding affinity to bovine serum albumin assessed as decrease in fluorescence intensity at 1.5 x 10^-5 mol/L at pH 7.4 by fluorescence spectroscopy in presence of Cr3+ cations; format: ADME; settings: cattle, isolated protein, pH 7.4, 15 µM; outline: as §1
# Albumin [25] = target: T1, Albumin; assay: Binding affinity to bovine serum albumin assessed as decrease in fluorescence intensity at 1.5 x 10^-5 mol/L at pH 7.4 by fluorescence spectroscopy in presence of Mn2+ cations; format: ADME; settings: cattle, isolated protein, pH 7.4, 15 µM; outline: as §1
# Albumin [26] = target: T1, Albumin; assay: Binding affinity to bovine serum albumin assessed as decrease in fluorescence intensity at 1.5 x 10^-5 mol/L at pH 7.4 by fluorescence spectroscopy in presence of K+ cations; format: ADME; settings: cattle, isolated protein, pH 7.4, 15 µM; outline: as §1
# Albumin [27] = target: T1, Albumin; assay: Binding affinity to bovine serum albumin assessed as decrease in fluorescence intensity at 1.5 x 10^-5 mol/L at pH 7.4 by fluorescence spectroscopy in presence of Ca2+ cations; format: ADME; settings: cattle, isolated protein, pH 7.4, 15 µM; outline: as §1
# Albumin [28] = target: T1, Albumin; assay: Binding affinity to bovine serum albumin assessed as decrease in fluorescence intensity at 1.5 x 10^-5 mol/L at pH 7.4 by fluorescence spectroscopy in presence of Br- anions; format: ADME; settings: cattle, isolated protein, pH 7.4, 15 µM; outline: as §1
# Albumin [29] = target: T1, Albumin; assay: Binding affinity to bovine serum albumin assessed as decrease in fluorescence intensity at 1.5 x 10^-5 mol/L at pH 7.4 by fluorescence spectroscopy in presence of Cl- anions; format: ADME; settings: cattle, isolated protein, pH 7.4, 15 µM; outline: as §1
# Albumin [30] = target: T1, Albumin; assay: Binding affinity to bovine serum albumin assessed as decrease in fluorescence intensity at 1.5 x 10^-5 mol/L at pH 7.4 by fluorescence spectroscopy in presence of SO42+ anions; format: ADME; settings: cattle, isolated protein, pH 7.4, 15 µM; outline: as §1
# Albumin [31] = target: T1, Albumin; assay: Binding affinity to bovine serum albumin assessed as decrease in fluorescence intensity at 1.5 x 10^-5 mol/L at pH 7.4 by fluorescence spectroscopy in presence of PO42+ anions; format: ADME; settings: cattle, isolated protein, pH 7.4, 15 µM; outline: as §1
# Albumin [32] = target: T1, Albumin; assay: Binding affinity to bovine serum albumin assessed as decrease in fluorescence intensity at 1.5 x 10^-5 mol/L at pH 7.4 by fluorescence spectroscopy in presence of lysine; format: ADME; settings: cattle, isolated protein, pH 7.4, 15 µM; outline: as §1
# Albumin [33] = target: T1, Albumin; assay: Binding affinity to bovine serum albumin assessed as decrease in fluorescence intensity at 1.5 x 10^-5 mol/L at pH 7.4 by fluorescence spectroscopy in presence of tryptophane; format: ADME; settings: cattle, isolated protein, pH 7.4, 15 µM; outline: as §1
# Albumin [34] = target: T1, Albumin; assay: Binding affinity to bovine serum albumin assessed as decrease in fluorescence intensity at 1.5 x 10^-5 mol/L at pH 7.4 by fluorescence spectroscopy in presence of tyrosine; format: ADME; settings: cattle, isolated protein, pH 7.4, 15 µM; outline: as §1
# Albumin [35] = target: T1, Albumin; assay: Binding affinity to bovine serum albumin assessed as decrease in fluorescence intensity at 1.5 x 10^-5 mol/L at pH 7.4 by fluorescence spectroscopy in presence of glycine; format: ADME; settings: cattle, isolated protein, pH 7.4, 15 µM; outline: as §1
# Albumin [36] = target: T1, Albumin; assay: Binding affinity to bovine serum albumin assessed as decrease in fluorescence intensity at 1.5 x 10^-5 mol/L at pH 7.4 by fluorescence spectroscopy in presence of proline; format: ADME; settings: cattle, isolated protein, pH 7.4, 15 µM; outline: as §1
# Albumin [37] = target: T1, Albumin; assay: Binding affinity to bovine serum albumin assessed as quenching constant at pH 7.4 at 293K by fluorescence spectroscopy; settings: cattle, isolated protein
structure (smiles),measurement,setting,value
CCCCCCCCCCCCCCCCCCN1C(=O)c2cccc3c(OCCOCCCC)ccc(c23)C1=O,Activity,Albumin [1],Not Active
same,Kq,Albumin [2],9.4 ×10¹¹ L/mol/s
same,KSV,Albumin [3],9.03 ×10³ L/mol
same,KSV,Albumin [4],9.4 ×10³ L/mol
same,Kq,Albumin [5],9.03 ×10¹¹ L/mol/s
same,KSV,Albumin [6],8.76 ×10³ L/mol
same,Kq,Albumin [7],8.76 ×10¹¹ L/mol/s
same,KSV,Albumin [8],8.54 ×10³ L/mol
same,Kq,Albumin [9],8.54 ×10¹¹ L/mol/s
same,Kb,Albumin [10],3.89 ×10³ L/mol
same,Kb,Albumin [11],2.82 ×10³ L/mol
same,Kb,Albumin [12],2.12 ×10³ L/mol
same,Kb,Albumin [13],1.77 ×10³ L/mol
same,Activity,Albumin [14],42%
same,Activity,Albumin [15],25.16%
same,Activity,Albumin [16],37.24%
same,Activity,Albumin [17],Not Active
same,Activity,Albumin [18],Not Active
same,Activity,Albumin [19],Not Active
same,Activity,Albumin [20],Not Active
same,Activity,Albumin [21],Not Active
same,Activity,Albumin [22],Not Active
same,Activity,Albumin [23],Not Active
same,Activity,Albumin [24],Not Active
same,Activity,Albumin [25],Not Active
same,Activity,Albumin [26],Not Active
same,Activity,Albumin [27],Not Active
same,Activity,Albumin [28],Active
same,Activity,Albumin [29],Active
same,Activity,Albumin [30],Active
same,Activity,Albumin [31],Active
same,Activity,Albumin [32],Active
same,Activity,Albumin [33],Active
same,Activity,Albumin [34],Active
same,Activity,Albumin [35],Active
same,Activity,Albumin [36],Active
same,Activity,Albumin [37],Active
